Values belong to the molecule of their own block, whether it stands above or below them. Calls of active or inactive are those of the source. No cut-off for these calls is given here.
Experiments:
[1] = target: T1, Broad substrate specificity ATP-binding cassette transporter ABCG2 (Homo sapiens, UniProt Q9UNQ0); test: Inhibition of ABCG2 (unknown origin)
T1 sequence (Q9UNQ0 whole entry): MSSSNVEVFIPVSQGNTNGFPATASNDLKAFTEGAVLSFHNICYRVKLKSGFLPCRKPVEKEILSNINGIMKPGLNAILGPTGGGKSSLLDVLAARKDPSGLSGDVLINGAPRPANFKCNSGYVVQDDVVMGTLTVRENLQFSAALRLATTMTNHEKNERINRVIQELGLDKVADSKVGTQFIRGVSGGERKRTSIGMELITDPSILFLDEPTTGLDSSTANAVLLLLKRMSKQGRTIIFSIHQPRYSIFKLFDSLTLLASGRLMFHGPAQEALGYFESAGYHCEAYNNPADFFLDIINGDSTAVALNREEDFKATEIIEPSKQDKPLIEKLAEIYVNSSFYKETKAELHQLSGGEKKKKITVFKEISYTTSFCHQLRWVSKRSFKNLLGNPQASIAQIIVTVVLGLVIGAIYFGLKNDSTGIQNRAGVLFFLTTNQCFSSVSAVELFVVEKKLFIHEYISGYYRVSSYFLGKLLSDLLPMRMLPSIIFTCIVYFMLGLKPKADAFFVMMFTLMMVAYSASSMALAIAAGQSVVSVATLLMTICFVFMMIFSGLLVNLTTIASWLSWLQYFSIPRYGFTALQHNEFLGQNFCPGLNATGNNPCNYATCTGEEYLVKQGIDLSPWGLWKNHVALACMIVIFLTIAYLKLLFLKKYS

[2] = target: T1, Broad substrate specificity ATP-binding cassette transporter ABCG2; test: Inhibition of human C-terminal GFP-tagged ABCG2 expressed in MDCK2 cells assessed as SN-38-induced cytotoxicity by measuring cell viability at 0.01 to 0.1 uM after 72 hrs by MTT assay; type: cell-based; details: mdck-ii
Outline: (§1)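 SN-38 dose-response curves in MDCK II BCRP cells (canine kidney line stably transfected with human ABCG2 C-terminally fused to GFP) and parental MDCK II wild-type cells. Modulator was present at a final 0.01 or 0.1 µM. Cells were seeded at 3 x 10³ per well, attached 6 h, then exposed 72 h. MTT was read at 570 nm minus 690 nm. Data were normalized and fitted with variable-slope sigmoidal regression.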

[3] = target: T1, Broad substrate specificity ATP-binding cassette transporter ABCG2; test: Non-competitive inhibition of human C-terminal GFP-tagged ABCG2 expressed in MDCK2 cells using pheophorbide A as substrate preincubated for 20 mins followed by substrate addition measured after 120 mins by Lineweaver-Burk plot analysis; type: cell-based; details: mdck-ii, 2 h
Outline: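 Pheophorbide A accumulation in MDCK II BCRP cells with substrate at 0.2, 0.4, 0.5, 1.0, 1.5 and 2.0 μM. Inhibitor at 0, 0.031, 0.1, 0.18, 0.31 and 0.56 μM. Transport velocities analyzed by Lineweaver-Burk linearization; inhibition type assigned from changes in KM and Vmax.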

MDCK-II = test: Potentiation of SN-38-induced cytotoxicity in MDCK2 cells assessed as decrease in cell viability at 0.01 to 0.1 uM after 72 hrs by MTT assay; type: functional, cell-based; details: Canis lupus familiaris; outline: as §1
ABCG2 = test: Therapeutic ratio of GI50 for MDCK2 cells expressing human C-terminal GFP-tagged ABCG2 to IC50 for human C-terminal GFP-tagged ABCG2 expressed in MDCK2 cells; type: ADME, cell-based; details: dog, read-out: TI
Outline: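 Ratio of GI50 from a 72 h MTT assay in MDCK II BCRP cells to IC50 from the pheophorbide A assay in the same cells.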

[4] = target: Multidrug resistance-associated protein 1 (Homo sapiens, UniProt P33527); test: Inhibition of ABCC1 in human H69AR cells at 10 uM incubated for 30 mins measured up to 3600 secs with time intervals of 60 secs by calcein accumulation assay; type: cell-based
Outline: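 Calcein AM assay in ABCC1-overexpressing H69AR cells, about 30,000/well, 30 min preincubation with compound at 10 μM. Calcein AM (1.25 µM solution) added; fluorescence at ex 485/em 520 nm every 60 s up to 3600 s at 37 °C.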

[5] = Cytotoxicity against MDCK2 cells assessed as reduction in cell viability after 72 hrs by MTT assay; type: cell-based, Canis lupus familiaris, MDCK-II; details: dog
Outline: (§2)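 Seeding 3 x 10³ cells/well, 6 h attachment at 37 °C, 5% CO2, then compound for 72 h. Controls: 10% DMSO (positive), medium (negative). MTT 5 mg/ml stock for 1 h; formazan in DMSO; A570, background 690 nm. Normalized to control; GI50 from variable-slope sigmoidal fit.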

[6] = target: T1, Broad substrate specificity ATP-binding cassette transporter ABCG2; test: Inhibition of vanadate-sensitive ATPase activity of recombinant human ABCG2 expressed in baculovirus infected Sf9 cell membrane assessed as decrease in inorganic phosphate production at >1 uM after 20 mins by colorimetry; details: sf9, 20 min
Outline: (§3)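 Sf9 membranes from cells infected with baculovirus carrying human wild-type ABCG2, cholesterol-loaded; protein by BCA. Buffer: 40 mM MOPS-Tris pH 7.0, 50 mM KCl, 2 mM DTT, 500 µM EGTA-Tris, 5 mM azide, 1 mM ouabain, 10 µg protein. Reaction started with 3.3 mM MgATP, 20 min at 37 °C. Basal activity with 1 mM orthovanadate; 1 µM quercetin and 1 µM Ko143 as references. Pi by molybdate/ascorbate at 880 nm against K2HPO4 standard; triplicates.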

[7] = target: T1, Broad substrate specificity ATP-binding cassette transporter ABCG2; test: Inhibition of human C-terminal GFP-tagged ABCG2 expressed in MDCK2 cells using pheophorbide A as substrate preincubated for 20 mins followed by substrate addition measured after 120 mins by flow cytometry; type: cell-based, MDCK-II
Outline: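 MDCK II BCRP cells, about 45,000/well in KHB, preincubated with compound for 20 min at 37 °C, 5% CO2. Pheophorbide A added (5 µM solution), then 120 min to steady state. Flow cytometry: excitation 488 nm, emission >670 nm (FL3); GFP in FL1. IC50 from 4-parameter logistic fit; duplicates.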

[8] = target: T2, ATP-dependent translocase ABCB1 (Homo sapiens, UniProt P08183); test: Inhibition of ABCB1 in human A2780/ADR cells incubated for 30 mins measured up to 3600 secs with time intervals of 60 secs by calcein accumulation assay; type: cell-based
[9] = target: T1, Broad substrate specificity ATP-binding cassette transporter ABCG2; test: Induction of vanadate-sensitive ATPase activity of recombinant human ABCG2 expressed in baculovirus infected Sf9 cell membrane assessed as increase in inorganic phosphate production up to 1 uM after 20 mins by colorimetry; details: sf9, 20 min; outline: as §3
[10] = Cytotoxicity against MDCK2 cells expressing human C-terminal GFP-tagged ABCG2 assessed as reduction in cell viability after 72 hrs by MTT assay; type: ADME, cell-based, Canis lupus familiaris, MDCK-II; details: dog; outline: as §2
[11] = target: T2, ATP-dependent translocase ABCB1; test: Inhibition of ABCB1 mediated efflux in human MCF7/DX1 cells assessed as intracellular rhodamine-123 accumulation after 30 to 40 mins by flow cytometry; type: cell-based

T2 sequence (P08183 whole entry): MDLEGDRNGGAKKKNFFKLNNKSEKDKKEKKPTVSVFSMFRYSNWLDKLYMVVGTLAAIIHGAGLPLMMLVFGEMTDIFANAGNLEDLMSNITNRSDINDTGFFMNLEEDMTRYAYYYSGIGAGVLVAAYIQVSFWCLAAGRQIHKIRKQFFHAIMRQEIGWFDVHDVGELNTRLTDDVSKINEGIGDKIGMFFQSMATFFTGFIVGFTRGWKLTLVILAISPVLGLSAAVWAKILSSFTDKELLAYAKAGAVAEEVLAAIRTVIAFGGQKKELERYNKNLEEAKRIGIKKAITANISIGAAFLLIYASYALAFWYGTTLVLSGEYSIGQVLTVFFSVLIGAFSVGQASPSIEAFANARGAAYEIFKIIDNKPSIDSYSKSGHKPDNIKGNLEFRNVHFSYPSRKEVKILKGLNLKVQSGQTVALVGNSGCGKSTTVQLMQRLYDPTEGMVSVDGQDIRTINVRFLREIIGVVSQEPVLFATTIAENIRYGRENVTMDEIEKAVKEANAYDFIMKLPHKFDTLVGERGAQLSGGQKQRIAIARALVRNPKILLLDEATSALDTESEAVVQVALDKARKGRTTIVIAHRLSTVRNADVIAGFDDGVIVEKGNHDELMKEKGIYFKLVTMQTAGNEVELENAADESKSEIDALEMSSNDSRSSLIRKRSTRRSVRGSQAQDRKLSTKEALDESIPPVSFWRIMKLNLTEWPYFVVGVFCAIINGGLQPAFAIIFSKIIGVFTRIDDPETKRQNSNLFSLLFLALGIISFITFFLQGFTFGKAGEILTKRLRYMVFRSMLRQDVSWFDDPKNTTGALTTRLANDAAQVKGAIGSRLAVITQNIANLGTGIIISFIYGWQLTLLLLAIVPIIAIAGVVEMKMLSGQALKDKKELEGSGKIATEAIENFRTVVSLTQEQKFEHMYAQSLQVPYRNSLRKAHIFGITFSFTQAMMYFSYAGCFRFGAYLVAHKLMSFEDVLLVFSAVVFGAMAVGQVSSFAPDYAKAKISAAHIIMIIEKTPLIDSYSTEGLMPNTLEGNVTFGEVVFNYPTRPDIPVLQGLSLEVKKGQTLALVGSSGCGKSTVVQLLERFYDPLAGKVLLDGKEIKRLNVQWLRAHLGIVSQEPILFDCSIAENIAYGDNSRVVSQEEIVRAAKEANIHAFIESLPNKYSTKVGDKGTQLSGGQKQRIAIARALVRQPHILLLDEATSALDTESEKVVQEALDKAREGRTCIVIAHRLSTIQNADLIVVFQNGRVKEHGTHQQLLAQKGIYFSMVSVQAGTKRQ
Chain of Multidrug resistance-associated protein 1 (P33527 whole entry): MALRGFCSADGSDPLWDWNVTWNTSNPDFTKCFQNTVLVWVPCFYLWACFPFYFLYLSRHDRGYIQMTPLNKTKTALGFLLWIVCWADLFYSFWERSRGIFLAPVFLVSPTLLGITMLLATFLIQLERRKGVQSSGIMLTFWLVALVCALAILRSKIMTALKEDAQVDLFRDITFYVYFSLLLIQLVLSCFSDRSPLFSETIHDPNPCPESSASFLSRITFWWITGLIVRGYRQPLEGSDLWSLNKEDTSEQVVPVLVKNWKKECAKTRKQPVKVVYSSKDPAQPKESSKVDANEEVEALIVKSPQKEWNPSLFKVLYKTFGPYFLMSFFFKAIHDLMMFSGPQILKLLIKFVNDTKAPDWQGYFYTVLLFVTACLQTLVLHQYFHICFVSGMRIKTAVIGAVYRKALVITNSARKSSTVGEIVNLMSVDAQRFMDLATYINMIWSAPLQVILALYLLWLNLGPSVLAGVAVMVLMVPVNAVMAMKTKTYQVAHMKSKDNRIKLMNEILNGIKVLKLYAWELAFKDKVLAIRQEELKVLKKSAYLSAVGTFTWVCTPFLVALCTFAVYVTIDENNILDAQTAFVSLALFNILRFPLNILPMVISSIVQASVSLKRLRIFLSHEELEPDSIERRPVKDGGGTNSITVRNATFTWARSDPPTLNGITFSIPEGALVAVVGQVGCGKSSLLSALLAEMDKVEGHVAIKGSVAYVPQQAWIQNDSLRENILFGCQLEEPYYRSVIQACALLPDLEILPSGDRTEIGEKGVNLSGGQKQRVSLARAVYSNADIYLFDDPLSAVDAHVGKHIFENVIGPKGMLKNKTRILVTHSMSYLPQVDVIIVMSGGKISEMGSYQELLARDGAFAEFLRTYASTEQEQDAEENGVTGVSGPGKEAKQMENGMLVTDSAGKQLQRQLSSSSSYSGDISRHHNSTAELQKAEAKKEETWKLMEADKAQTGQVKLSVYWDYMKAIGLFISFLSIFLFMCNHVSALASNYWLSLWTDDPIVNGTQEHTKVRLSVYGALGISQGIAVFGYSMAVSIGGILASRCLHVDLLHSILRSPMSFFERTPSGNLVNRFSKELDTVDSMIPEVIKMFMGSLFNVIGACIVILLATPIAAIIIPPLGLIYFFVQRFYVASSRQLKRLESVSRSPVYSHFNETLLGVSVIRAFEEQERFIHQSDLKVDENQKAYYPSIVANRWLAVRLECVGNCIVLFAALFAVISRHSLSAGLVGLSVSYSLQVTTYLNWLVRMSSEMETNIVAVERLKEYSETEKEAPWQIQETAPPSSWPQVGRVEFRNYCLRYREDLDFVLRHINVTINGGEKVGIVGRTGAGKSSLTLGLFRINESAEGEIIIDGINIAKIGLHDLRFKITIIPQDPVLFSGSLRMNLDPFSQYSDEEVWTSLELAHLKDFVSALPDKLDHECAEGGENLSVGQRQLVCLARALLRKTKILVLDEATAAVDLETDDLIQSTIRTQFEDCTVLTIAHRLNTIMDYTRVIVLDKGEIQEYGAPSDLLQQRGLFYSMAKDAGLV

IC50 [1]: 5.12 µM
Structure (SMILES): COc1ccc(/C=C/C(=O)c2ccc(OC)c(OC)c2)cc1OC

inhibition (INH) [3]: Active
inhibition (INH) [4]: Not Active
inhibition (INH) [6]: Active
IC50 [7]: 0.19 µM
IC50 [8]: 14.9 µM
Activity [9]: Active
Structure (SMILES): COc1ccc(/C=C/C(=O)c2ccc(Nc3nc(-c4ccc(OC)c(OC)c4)nc4ccccc34)cc2)cc1OC
inhibition (INH) [2]: Active
Activity (MDCK-II): Active
selectivity ratio (ABCG2): 489
GI50 at 72 h [5]: 132 µM
GI50 at 72 h [10]: 92.9 µM

IC50 [11]: 0.8 µM
Structure (SMILES): COc1ccc2c3c1O[C@H]1C[C@@H](OC(=O)CCCCCCCCC(=O)O[C@H]4C=C[C@@]56CN(C)CCc7ccc(OC)c(c75)O[C@H]6C4)C=C[C@@]31CN(C)CC2
